Calls of active or inactive are those of the source.
Assays:
[1] = biological target: Cyclin-dependent kinase 7 (Homo sapiens) (UniProt P50613); experiment: Inhibition of CDK7 in human MEC1 cells assessed as decrease in RNA polymerase 2 phosphorylation at Ser 5 residues up to 3 uM after 2 hrs by immunoblotting analysis; format: cell-based
[2] = AUC (0 to infinity) in Sprague-Dawley rat at 3 mg/kg, iv by LC-MS/MS analysis; format: ADME, organism-based; parameters: dose 3 mg/kg, time infinity, route intravenous; conditions: in vivo
In short: (§1)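 Non-compartmental PK. Male SD rats 190-210 g, mice and beagle dogs acclimatized one week, fasted 12 h with water, split into iv and po groups (mice 48, rats 6, dogs 6). iv 3/3/2 mg/kg (mice/rats/dogs); po 10/20/10 mg/kg; vehicle DMSO in 5% glucose water. Blood at 2 or 5 to 720 min; plasma protein-precipitated with methanol, caffeine internal standard, LC-MS/MS.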

Canis familiaris = experiment: AUC (0 to infinity) in beagle dog at 10 mg/kg, po by LC-MS/MS analysis; format: ADME, organism-based, Canis lupus familiaris; parameters: dose 10 mg/kg, time infinity, route oral; conditions: in vivo; in short: as §1
[3] = MRT (0 to infinity) in beagle dog at 2 mg/kg, iv by LC-MS/MS analysis; format: ADME, organism-based, Canis lupus familiaris; conditions: in vivo
[4] = test system: Tyrosine-protein kinase ABL1 (Homo sapiens), P00519 [Y253F]; experiment: Binding affinity to human phosphorylated ABL1 Y253F mutant (S229 to K512 residues) expressed in mammalian expression system assessed as remaining unbound target protein level at 1000 nM by Kinomescan method relative to control
In short: (§2)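 Single-point competition binding screen across a panel of 468 kinases and mutants, with the inhibitor at 1 μM. Binding is read out as percent of a DMSO control, and targets below 1 percent control were classed as strong binders.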

[5] = biological target: RAC-beta serine/threonine-protein kinase (Homo sapiens) (UniProt P31751); experiment: Binding affinity to wild-type human partial length AKT2 expressed in bacterial expression system assessed as remaining unbound target protein level at 1000 nM by Kinomescan method relative to control
In short: (§3)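 Profiled in a KINOMEscan binding panel with the inhibitor at a single concentration of 1 μM. Binding to each kinase was read out as percent of control, relative to a DMSO control. Strong binders were defined as those with a percent control value below 1.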

[6] = biological target: Ankyrin repeat and protein kinase domain-containing protein 1 (Homo sapiens) (UniProt Q8NFD2); experiment: Binding affinity to wild-type human partial length ANKK1 (M1 to A305 residues) expressed in mammalian expression system assessed as remaining unbound target protein level at 1000 nM by Kinomescan method relative to control; in short: as §3
[7] = biological target: Mitogen-activated protein kinase kinase kinase 5 (Homo sapiens) (UniProt Q99683); experiment: Binding affinity to wild-type human partial length ASK1 (E648 to S964 residues) expressed in bacterial expression system assessed as remaining unbound target protein level at 1000 nM by Kinomescan method relative to control
In short: (§4)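 KINOMEscan competition binding profile across a panel of 468 kinases and mutants, with the inhibitor tested at a single concentration of 1 μM. Binding is reported as percent of control, meaning signal relative to a DMSO control.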

[8] = biological target: Receptor tyrosine-protein kinase erbB-3 (Homo sapiens) (UniProt P21860); experiment: Binding affinity to wild-type human partial length ERBB3 (G684 to A987 residues) expressed in mammalian expression system assessed as remaining unbound target protein level at 1000 nM by Kinomescan method relative to control
In short: (§5)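 KINOMEscan binding panel of 468 kinases/mutants. Inhibitor was tested at a single concentration of 1 μM. Binding is reported as percent of control, defined relative to a DMSO control.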

[9] = biological target: Fibroblast growth factor receptor 2 (Homo sapiens) (UniProt P21802); experiment: Binding affinity to wild-type human partial length FGFR2 (D457 to E769 residues) expressed in bacterial expression system assessed as remaining unbound target protein level at 1000 nM by Kinomescan method relative to control; in short: as §5
[10] = biological target: Mast/stem cell growth factor receptor Kit (Homo sapiens) (UniProt P10721); experiment: Binding affinity to wild-type human partial length autoinhibited KIT (Y545 to D952 residues) expressed in mammalian expression system assessed as remaining unbound target protein level at 1000 nM by Kinomescan method relative to control
[11] = biological target: MAP/microtubule affinity-regulating kinase 3 (Homo sapiens) (UniProt P27448); experiment: Binding affinity to wild-type human full length MARK3 (M1 to L729 residues) expressed in bacterial expression system assessed as remaining unbound target protein level at 1000 nM by Kinomescan method relative to control; in short: as §2
[12] = biological target: Serine/threonine-protein kinase 24 (Homo sapiens) (UniProt Q9Y6E0); experiment: Binding affinity to wild-type human partial length MST3 (A30 to S311 residues) expressed in bacterial expression system assessed as remaining unbound target protein level at 1000 nM by Kinomescan method relative to control
[13] = biological target: Myosin-IIIa (Homo sapiens) (UniProt Q8NEV4); experiment: Binding affinity to wild-type human partial length MYO3A (M1 to K338 residues) expressed in bacterial expression system assessed as remaining unbound target protein level at 1000 nM by Kinomescan method relative to control
[14] = biological target: Serine/threonine-protein kinase 38 (Homo sapiens) (UniProt Q15208); experiment: Binding affinity to wild-type human partial length NDR1 (N33 to E449 residues) expressed in mammalian expression system assessed as remaining unbound target protein level at 1000 nM by Kinomescan method relative to control
[15] = biological target: Protein kinase C theta type (Homo sapiens) (UniProt Q04759); experiment: Binding affinity to wild-type human partial length PRKCQ (L350 to S706 residues) expressed in bacterial expression system assessed as remaining unbound target protein level at 1000 nM by Kinomescan method relative to control
[16] = biological target: Ribosomal protein S6 kinase alpha-4 (Homo sapiens) (UniProt O75676); experiment: Binding affinity to wild-type human partial length N-terminal RPS6KA4 kinase domain 1 expressed in bacterial expression system assessed as remaining unbound target protein level at 1000 nM by Kinomescan method relative to control
[17] = biological target: Serine/threonine-protein kinase Sgk1 (Homo sapiens) (UniProt O00141); experiment: Binding affinity to wild-type human partial length SGK (I60 to L431 residues) expressed in mammalian expression system assessed as remaining unbound target protein level at 1000 nM by Kinomescan method relative to control
[18] = biological target: SRSF protein kinase 1 (Homo sapiens) (UniProt Q96SB4); experiment: Binding affinity to wild-type human full length SRPK1 (M1 to S655 residues) expressed in bacterial expression system assessed as remaining unbound target protein level at 1000 nM by Kinomescan method relative to control; in short: as §4
[19] = biological target: Dual specificity testis-specific protein kinase 1 (Homo sapiens) (UniProt Q15569); experiment: Binding affinity to wild-type human full length TESK1 (R37 to S626 residues) expressed in bacterial expression system assessed as remaining unbound target protein level at 1000 nM by Kinomescan method relative to control; in short: as §3
[20] = biological target: Serine/threonine-protein kinase VRK2 (Homo sapiens) (UniProt Q86Y07); experiment: Binding affinity to wild-type human partial length VRK2 (M1 to T336 residues) expressed in mammalian expression system assessed as remaining unbound target protein level at 1000 nM by Kinomescan method relative to control
CDK9/cyclin T1 = CDK9/cyclin T1 (Homo sapiens, UniProt P50750); experiment: Inhibition of recombinant full length His-tagged human CDK9/CyclinT1 expressed in baculovirus expression system
Chain of CDK9/cyclin T1 (O60563 whole entry): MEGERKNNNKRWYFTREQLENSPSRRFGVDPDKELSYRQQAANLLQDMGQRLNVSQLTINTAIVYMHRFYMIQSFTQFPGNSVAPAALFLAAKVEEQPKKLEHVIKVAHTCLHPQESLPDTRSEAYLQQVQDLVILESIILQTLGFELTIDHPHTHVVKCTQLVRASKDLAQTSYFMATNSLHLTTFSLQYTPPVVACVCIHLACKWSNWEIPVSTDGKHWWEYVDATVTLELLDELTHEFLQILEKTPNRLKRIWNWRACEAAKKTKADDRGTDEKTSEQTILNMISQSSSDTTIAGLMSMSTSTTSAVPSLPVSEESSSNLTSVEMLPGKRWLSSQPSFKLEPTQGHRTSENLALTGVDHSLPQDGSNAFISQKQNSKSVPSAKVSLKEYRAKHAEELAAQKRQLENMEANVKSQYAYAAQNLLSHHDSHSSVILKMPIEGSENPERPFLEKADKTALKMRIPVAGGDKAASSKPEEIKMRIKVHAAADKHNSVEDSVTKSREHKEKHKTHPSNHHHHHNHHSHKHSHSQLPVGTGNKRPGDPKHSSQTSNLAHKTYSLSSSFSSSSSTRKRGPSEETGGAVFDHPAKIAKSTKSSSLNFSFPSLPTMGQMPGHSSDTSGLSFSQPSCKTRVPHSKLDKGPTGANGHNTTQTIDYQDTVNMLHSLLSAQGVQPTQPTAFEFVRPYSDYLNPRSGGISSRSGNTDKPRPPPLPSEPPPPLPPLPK
Chain of CDK9/cyclin T1 (P50750 whole entry): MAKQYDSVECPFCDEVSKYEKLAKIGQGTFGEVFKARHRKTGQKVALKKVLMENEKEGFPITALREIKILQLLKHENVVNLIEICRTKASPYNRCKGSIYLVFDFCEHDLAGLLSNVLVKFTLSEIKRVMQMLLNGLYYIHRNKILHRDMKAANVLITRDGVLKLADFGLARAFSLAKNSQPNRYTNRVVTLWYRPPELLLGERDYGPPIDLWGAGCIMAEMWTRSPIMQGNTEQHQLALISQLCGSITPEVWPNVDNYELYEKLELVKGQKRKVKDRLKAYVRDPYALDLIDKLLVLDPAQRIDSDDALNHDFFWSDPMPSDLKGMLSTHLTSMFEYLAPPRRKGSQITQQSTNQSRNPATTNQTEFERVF

Chain of MAP/microtubule affinity-regulating kinase 3 (Homo sapiens) (P27448 whole entry, looked up, the tested form may be a part): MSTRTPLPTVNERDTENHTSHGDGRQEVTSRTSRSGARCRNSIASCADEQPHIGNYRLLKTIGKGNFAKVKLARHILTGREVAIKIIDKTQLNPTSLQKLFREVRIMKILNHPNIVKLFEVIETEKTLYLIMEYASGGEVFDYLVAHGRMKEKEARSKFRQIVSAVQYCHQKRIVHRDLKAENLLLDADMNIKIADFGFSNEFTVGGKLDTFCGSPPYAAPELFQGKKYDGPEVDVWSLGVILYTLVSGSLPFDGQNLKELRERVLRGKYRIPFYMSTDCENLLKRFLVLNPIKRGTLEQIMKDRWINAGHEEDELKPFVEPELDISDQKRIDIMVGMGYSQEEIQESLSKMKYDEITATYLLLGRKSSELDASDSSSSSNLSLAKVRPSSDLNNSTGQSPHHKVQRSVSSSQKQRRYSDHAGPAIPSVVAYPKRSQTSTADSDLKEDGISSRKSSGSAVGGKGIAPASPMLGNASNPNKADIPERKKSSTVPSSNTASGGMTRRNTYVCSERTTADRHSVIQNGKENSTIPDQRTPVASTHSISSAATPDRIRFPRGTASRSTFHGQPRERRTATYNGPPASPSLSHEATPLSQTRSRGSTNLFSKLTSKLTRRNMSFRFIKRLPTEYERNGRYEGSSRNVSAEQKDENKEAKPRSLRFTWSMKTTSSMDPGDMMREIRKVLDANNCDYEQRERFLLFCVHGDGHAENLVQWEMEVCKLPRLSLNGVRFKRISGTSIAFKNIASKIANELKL
Chain of Myosin-IIIa (Homo sapiens) (Q8NEV4 whole entry, the tested form may be a part): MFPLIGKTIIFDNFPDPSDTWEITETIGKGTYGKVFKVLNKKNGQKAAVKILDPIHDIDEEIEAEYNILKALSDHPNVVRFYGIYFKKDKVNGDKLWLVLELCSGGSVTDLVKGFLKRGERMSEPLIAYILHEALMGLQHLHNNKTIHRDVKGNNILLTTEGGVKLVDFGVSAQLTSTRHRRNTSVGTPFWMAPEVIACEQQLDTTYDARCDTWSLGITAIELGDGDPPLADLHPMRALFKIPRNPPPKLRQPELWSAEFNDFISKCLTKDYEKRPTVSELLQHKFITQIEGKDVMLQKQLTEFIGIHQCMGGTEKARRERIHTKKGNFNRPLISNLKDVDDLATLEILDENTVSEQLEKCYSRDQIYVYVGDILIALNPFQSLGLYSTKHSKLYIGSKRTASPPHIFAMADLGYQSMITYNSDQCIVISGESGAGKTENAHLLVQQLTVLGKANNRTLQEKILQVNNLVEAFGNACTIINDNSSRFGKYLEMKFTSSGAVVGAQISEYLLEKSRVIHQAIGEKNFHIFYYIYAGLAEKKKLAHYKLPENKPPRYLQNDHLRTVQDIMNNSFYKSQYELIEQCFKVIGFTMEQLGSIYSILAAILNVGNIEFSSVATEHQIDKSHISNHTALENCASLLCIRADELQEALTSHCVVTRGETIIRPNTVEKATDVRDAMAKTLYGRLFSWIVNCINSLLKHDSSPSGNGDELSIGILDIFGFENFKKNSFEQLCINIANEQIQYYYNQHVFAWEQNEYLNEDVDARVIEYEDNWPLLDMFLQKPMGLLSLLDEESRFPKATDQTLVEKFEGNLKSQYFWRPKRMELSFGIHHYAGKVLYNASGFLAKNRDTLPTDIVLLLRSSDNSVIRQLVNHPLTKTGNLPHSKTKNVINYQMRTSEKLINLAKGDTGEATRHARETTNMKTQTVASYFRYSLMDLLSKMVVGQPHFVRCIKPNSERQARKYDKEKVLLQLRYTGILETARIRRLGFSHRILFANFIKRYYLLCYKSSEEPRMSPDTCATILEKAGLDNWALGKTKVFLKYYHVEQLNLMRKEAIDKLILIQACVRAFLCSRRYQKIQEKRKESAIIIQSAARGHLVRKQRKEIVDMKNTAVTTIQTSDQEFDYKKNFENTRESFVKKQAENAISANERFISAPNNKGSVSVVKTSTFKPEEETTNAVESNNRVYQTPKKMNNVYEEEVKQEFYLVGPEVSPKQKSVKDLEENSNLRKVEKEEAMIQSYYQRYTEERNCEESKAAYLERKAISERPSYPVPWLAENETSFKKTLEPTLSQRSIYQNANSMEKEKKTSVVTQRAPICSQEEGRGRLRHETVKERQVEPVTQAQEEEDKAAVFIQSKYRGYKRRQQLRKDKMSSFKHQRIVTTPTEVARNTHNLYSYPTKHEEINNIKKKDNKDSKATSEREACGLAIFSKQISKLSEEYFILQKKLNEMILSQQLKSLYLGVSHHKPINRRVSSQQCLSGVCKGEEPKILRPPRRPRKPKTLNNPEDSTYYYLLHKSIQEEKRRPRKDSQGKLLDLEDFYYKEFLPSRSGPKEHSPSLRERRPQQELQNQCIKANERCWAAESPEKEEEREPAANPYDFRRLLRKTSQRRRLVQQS
Chain of Serine/threonine-protein kinase 38 (Homo sapiens) (Q15208 2-465 limits assumed): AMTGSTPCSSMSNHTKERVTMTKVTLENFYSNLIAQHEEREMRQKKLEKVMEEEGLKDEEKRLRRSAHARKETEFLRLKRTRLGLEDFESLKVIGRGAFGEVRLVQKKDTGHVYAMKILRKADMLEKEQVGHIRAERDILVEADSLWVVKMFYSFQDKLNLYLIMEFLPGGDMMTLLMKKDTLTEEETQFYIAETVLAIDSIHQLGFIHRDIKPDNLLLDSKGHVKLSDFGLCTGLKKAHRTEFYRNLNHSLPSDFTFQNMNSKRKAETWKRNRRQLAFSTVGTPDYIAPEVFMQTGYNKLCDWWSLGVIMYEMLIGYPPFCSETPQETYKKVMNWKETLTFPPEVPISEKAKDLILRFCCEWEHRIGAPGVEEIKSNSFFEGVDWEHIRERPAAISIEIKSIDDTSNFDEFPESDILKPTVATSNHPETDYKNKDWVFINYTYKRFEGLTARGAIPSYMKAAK
Chain of Dual specificity testis-specific protein kinase 1 (Homo sapiens) (Q15569 whole entry, looked up, the tested form may be a part): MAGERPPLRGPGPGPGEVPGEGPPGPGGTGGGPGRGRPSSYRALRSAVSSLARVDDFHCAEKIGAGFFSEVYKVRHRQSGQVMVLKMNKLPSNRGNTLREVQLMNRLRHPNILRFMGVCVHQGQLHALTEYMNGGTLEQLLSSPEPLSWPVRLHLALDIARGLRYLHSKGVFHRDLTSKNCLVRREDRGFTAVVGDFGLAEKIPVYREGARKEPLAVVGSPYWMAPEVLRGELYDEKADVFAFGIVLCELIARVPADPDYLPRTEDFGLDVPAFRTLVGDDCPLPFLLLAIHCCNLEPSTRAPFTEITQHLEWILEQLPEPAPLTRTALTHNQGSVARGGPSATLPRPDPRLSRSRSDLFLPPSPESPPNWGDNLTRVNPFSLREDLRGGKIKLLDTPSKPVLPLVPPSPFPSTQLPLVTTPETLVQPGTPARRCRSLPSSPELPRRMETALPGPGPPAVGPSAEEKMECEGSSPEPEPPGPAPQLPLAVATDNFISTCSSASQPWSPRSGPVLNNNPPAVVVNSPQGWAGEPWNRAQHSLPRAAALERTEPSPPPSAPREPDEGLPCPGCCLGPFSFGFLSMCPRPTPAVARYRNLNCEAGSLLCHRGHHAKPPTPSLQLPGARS
Chain of Serine/threonine-protein kinase 24 (Homo sapiens) (Q9Y6E0 whole entry, looked up, the tested form may be a part): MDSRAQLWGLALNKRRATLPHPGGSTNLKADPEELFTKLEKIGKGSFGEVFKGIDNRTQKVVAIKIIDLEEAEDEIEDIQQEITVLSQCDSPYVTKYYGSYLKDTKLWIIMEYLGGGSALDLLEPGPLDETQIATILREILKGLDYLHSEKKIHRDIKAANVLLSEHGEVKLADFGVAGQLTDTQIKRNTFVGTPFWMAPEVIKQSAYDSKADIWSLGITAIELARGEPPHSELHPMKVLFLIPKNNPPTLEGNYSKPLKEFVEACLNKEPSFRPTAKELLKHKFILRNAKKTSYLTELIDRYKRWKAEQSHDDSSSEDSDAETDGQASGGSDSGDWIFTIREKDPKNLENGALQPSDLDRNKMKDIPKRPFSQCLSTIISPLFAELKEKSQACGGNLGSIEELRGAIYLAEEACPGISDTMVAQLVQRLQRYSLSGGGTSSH

## COCCN[C@H]1CC[C@H](Nc2cc(-c3csc(NCC4(C#N)CCOCC4)n3)c(Cl)cn2)CC1
[1]
  inhibition: inactive
[2]
  AUC(0-inf): 662 ng·h/mL
Canis familiaris
  AUC: 16735.55 ng·h/mL
[3]
  MRT inf: 20.4 h
[4]
  Activity: 87%
[5]
  Activity: 88%
[6]
  Activity: 100%
[7]
  Activity: 77%
[8]
  Activity: 93%
[9]
  Activity: 93%
[10]
  Activity: 94%
[11]
  Activity: 100%
[12]
  Activity: 90%
[13]
  Activity: 100%
[14]
  Activity: 78%
[15]
  Activity: 100%
[16]
  Activity: 92%
[17]
  Activity: 70%
[18]
  Activity: 66%
[19]
  Activity: 92%
[20]
  Activity: 87%
CDK9/cyclin T1
  IC50: 1 nM

— ChEMBL document CHEMBL4261600 (Eur J Med Chem, 2018)
